hERG protect: compounds protecting human hERG from proarrhythmic drug block; hit rate 0.51% among 310,000; activation (rescue from dofetilide block), less the hit threshold, % at 10 µM; Q12809; CHO-hERG, FluxOR thallium flux, dofetilide IC70 present;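 active means activation above the mean of controls blocked by dofetilide plus 5 SD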;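 further: thallium influx through hERG after potassium depolarization seen as dye fluorescence rise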
KCNK9 inh: human KCNK9 channel inhibition; Q9NPC2; HEK293 KCNK9, FluxOR thallium flux fluorescence; active compounds read low; B-score at 10 µM; hit rate 1.2% among 310,000;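 active means ratio B-score over 3 SD below the library mean, with starting fluorescence within 5 SD of its mean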;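 further: negative B-score means less thallium flux so channel inhibition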
KCC2 mod: modulators of human KCC2 chloride dependent transport; Q9H2X9; KCC2 cells, thallium flux FluoZin-2 fluorescence; B-score of Tl+ flux slope (higher = more flux/activation; lower = inhibition) at 10 µM; hit rate 2.2% among 190,000;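 active means thallium flux slope and its plate-corrected score both differing from the plate sample mean at a set confidence after two filtering rounds, in either direction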;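 further: slope of fluorescence scaled to starting intensity during 10 to 20 s after thallium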
KCNQ1 inh: inhibitors of human KCNQ1 potassium channel. hit rate 1.3% among 310,000. B-score at 10 µM. CHO-K1 KCNQ1, FluxOR thallium flux fluorescence; active compounds read high;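 active means compounds whose thallium flux B-score, printed positive for inhibition, exceeds three library SD while starting fluorescence stays within three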;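 further: channel opened by potassium depolarization with thallium stimulus after 20 min compound exposure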
KCNK3 inh: human KCNK3 channel inhibition, primary screen | O14649 | CHO-KCNK3 thallium flux, FluxOR fluorescence; active compounds read low | B-score at 10 µM | hit rate 0.84% among 340,000;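 active means B-score under library mean minus 4 SD, starting fluorescence ratio at most library mean plus 5 SD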;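 further: more negative B-score means stronger inhibition of thallium flux through KCNK3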
Target sequence (O14649 whole entry, looked up): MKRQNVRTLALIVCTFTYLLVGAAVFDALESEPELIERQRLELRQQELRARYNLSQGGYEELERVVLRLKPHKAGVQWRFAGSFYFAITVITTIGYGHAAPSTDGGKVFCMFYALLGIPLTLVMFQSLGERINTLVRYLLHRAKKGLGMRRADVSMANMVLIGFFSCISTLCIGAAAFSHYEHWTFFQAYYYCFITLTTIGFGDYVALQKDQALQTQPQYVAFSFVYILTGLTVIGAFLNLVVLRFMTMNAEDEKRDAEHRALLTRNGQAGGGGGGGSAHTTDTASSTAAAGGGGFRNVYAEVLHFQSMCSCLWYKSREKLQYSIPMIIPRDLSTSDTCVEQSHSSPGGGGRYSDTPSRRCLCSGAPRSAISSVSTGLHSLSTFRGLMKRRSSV
KCNQ1 pot: human KCNQ1 channel potentiation or activation; P51787; B-score at 10 µM; CHO-K1 KCNQ1, thallium flux FluxOR fluorescence; active compounds read high; hit rate 0.35% among 310,000;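 active means fluorescence ratio B-score, a plate-corrected score, at least three library SD, with initial intensity B-score within 5 SD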
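Medium – assay buffer, equal DMSO in all wells · Material – CHO-K1 cell line with stable KCNQ1 potassium channel expression · Signal – kinetic FluxOR thallium fluorescence, 10-s 1-Hz baseline, 110-s post-stimulus read · Compound – single concentration per compound, DMSO matched to controls · Schedule – 37 °C overnight plating, 90-min dark dye load, 20-min compound pretreatment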
KCNK9 inh conf: confirmation of human KCNK9 potassium channel inhibitors; shares compounds with KCNK9 inh; HEK293 KCNK9 cells, FluxOR thallium flux fluorescence; inhibition, % at 10 µM; hit rate 43% among 4,900; AID 492992;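 active means thallium signal inhibited by more than 5 SD of the compound-free buffer control wells, on both duplicate plates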
Kir21 sel: mouse Kir2.1 off-target activity of KCNK9 modulators; shares compounds with KCNK9 inh; Kir2.1 cells, FluxOR thallium flux fluorescence; inhibition, % at 10 µM; hit rate 4% among 4,900;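 active means thallium signal drop more than 5 SD beyond the mean of the no-compound control wells, seen in both duplicate plates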;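 further: signal is fluorescence rise after thallium addition divided by baseline fluorescence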
HEK293 Tl ctr: second counter-screen for KCNK9 modulators: effect in non-induced cells; shares compounds with KCNK9 inh; non-induced KCNK9-HEK293, FluxOR thallium flux; inhibition, % at 10 µM; hit rate 40% among 4,900; AID 492997;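 active means thallium signal drop beyond 5 SD of the untreated control mean, on both duplicate plates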
A number is an active result. An excerpt weighted towards active compounds, which were near 4.1% of everything screened.

Results for Cc1ccc2c(c1)N(C(=O)CCC(=O)N1CCN(c3ccccc3)CC1)CCO2 ?
hERG protect: inactive; KCNK9 inh: inactive; KCNQ1 inh: inactive; KCNK3 inh: inactive; KCNQ1 pot: inactive

What do the screens show for `O=C1CCC(/C=C/c2ccccc2)=NN1Cc1ccccc1Cl`?
hERG protect: inactive; KCNK9 inh: inactive; KCNQ1 inh: inactive; KCNK3 inh: inactive; KCNQ1 pot: inactive

What do the screens show for `CCN1C(=O)/C(=C\c2ccc(-c3ccc([N+](=O)[O-])cc3OC)o2)SC1=Nc1cccc(C(=O)O)c1`?
hERG protect: inactive; KCNK9 inh: inactive; KCC2 mod: inactive; KCNQ1 inh: inactive; KCNK3 inh: inactive; KCNQ1 pot: inactive; KCNK9 inh conf: inactive; Kir21 sel: inactive; HEK293 Tl ctr: inactive

What do the screens show for `COc1ccc(CCNC(=O)c2cc(S(=O)(=O)N3CCCCC3)ccc2Cl)cc1`?
KCNK3 inh: inactive

Results for CC(C)(C)c1cc(-c2csc(Nc3ccccc3)[n+]2Cc2ccc(C(=O)O)cc2)cc(C(C)(C)C)c1O ?
hERG protect: inactive; KCNK9 inh: inactive; KCC2 mod: inactive; KCNQ1 inh: inactive; KCNK3 inh: inactive; KCNQ1 pot: 15; KCNK9 inh conf: inactive; Kir21 sel: inactive; HEK293 Tl ctr: inactive

What do the screens show for `CCN1C(=O)[C@H]2[C@H]3CN=C(SCc4ccc(C(=O)OC)cc4)N3[C@@](C)(C(=O)OC)[C@H]2C1=O`?
KCNK3 inh: inactive

Results for COC(=O)[C@]1(C)N[C@H](CN(C)S(=O)(=O)c2ccc(OC(F)(F)F)cc2)[C@@H]2C(=O)N(C)C(=O)[C@@H]21 ?
KCNK3 inh: inactive

How did O=C(Nc1nc2ccccc2[nH]1)NC1CCCCC1 do in these assays?
hERG protect: inactive; KCNK9 inh: inactive; KCNQ1 inh: inactive; KCNK3 inh: inactive; KCNQ1 pot: inactive

Results for CC1CCCC(NC(=O)CN2CCN(S(=O)(=O)c3ccc(Br)s3)CC2)C1C (stereo not drawn) ?
KCNK3 inh: inactive

Results for Cc1ccc(O)c(C(CC(=O)NCc2ccco2)c2ccccc2)c1 (stereo not drawn) ?
hERG protect: inactive; KCNK9 inh: inactive; KCC2 mod: inactive; KCNQ1 inh: inactive; KCNK3 inh: inactive; KCNQ1 pot: inactive

What do the screens show for `Cc1cc(C)c(S(=O)(=O)c2ccccc2)c(OC(=O)c2c(Cl)cc(Cl)cc2Cl)n1`?
hERG protect: inactive; KCNK9 inh: -10; KCC2 mod: inactive; KCNQ1 inh: inactive; KCNK3 inh: inactive; KCNQ1 pot: inactive; KCNK9 inh conf: 52%; Kir21 sel: inactive; HEK293 Tl ctr: 32%

How did Cc1ccc(SCC(=O)N(Cc2nc(-c3ccccc3)no2)C(C)C)cc1 do in these assays?
hERG protect: inactive; KCNK9 inh: inactive; KCC2 mod: inactive; KCNQ1 inh: inactive; KCNK3 inh: inactive; KCNQ1 pot: inactive; KCNK9 inh conf: inactive; Kir21 sel: inactive; HEK293 Tl ctr: 28%

Results for CCOc1ccc(N(Cc2ccc(OC)cc2)C(=O)c2ccco2)cc1 ?
hERG protect: inactive; KCNK9 inh: inactive; KCC2 mod: inactive; KCNQ1 inh: inactive; KCNK3 inh: inactive; KCNQ1 pot: inactive

Results for CCc1nnc(NS(=O)(=O)c2ccc(NC(=O)c3cc(Cl)ccc3OC)cc2)s1 ?
hERG protect: inactive; KCNK9 inh: inactive; KCNQ1 inh: inactive; KCNK3 inh: inactive; KCNQ1 pot: inactive

Results for COc1ccc(-c2noc(C3CCCN(C(=O)c4cccc(C)c4)C3)n2)cc1 (stereo not drawn) ?
hERG protect: inactive; KCNK9 inh: inactive; KCNQ1 inh: inactive; KCNK3 inh: inactive; KCNQ1 pot: inactive; KCNK9 inh conf: inactive; Kir21 sel: inactive; HEK293 Tl ctr: inactive

What do the screens show for `CC(NC(=O)CSCc1ccccc1Br)c1ccccc1` (stereo not drawn)?
hERG protect: inactive; KCNK9 inh: inactive; KCC2 mod: inactive; KCNQ1 inh: inactive; KCNK3 inh: inactive; KCNQ1 pot: inactive; KCNK9 inh conf: inactive; Kir21 sel: inactive; HEK293 Tl ctr: inactive

Results for Cc1cccc(N2CCN(C(=O)CNC(=O)Cc3ccccc3)CC2)c1C ?
KCNK3 inh: inactive

What do the screens show for `COCCN(C(=O)COC(=O)c1cccnc1SC)c1c(N)n(Cc2ccccc2)c(=O)[nH]c1=O`?
hERG protect: inactive; KCNK9 inh: inactive; KCNQ1 inh: inactive; KCNK3 inh: inactive; KCNQ1 pot: inactive

Results for Cc1ccc(NC(=O)c2cccc(OC(F)F)c2)c(OC(F)F)c1 ?
hERG protect: inactive; KCNK9 inh: -8.66; KCC2 mod: inactive; KCNQ1 inh: inactive; KCNK3 inh: inactive; KCNQ1 pot: inactive; KCNK9 inh conf: 54.0%; Kir21 sel: inactive; HEK293 Tl ctr: 35.0%

How did Cc1cc(C)c2nc(NC(=O)c3ccco3)sc2c1 do in these assays?
hERG protect: inactive; KCNK9 inh: inactive; KCNQ1 inh: inactive; KCNK3 inh: inactive; KCNQ1 pot: inactive

What do the screens show for `CCCCn1c(C2CCCCC2)nc2cc3[nH]c(=O)c(C(C)C)nc3cc21`?
hERG protect: inactive; KCNK9 inh: inactive; KCNQ1 inh: inactive; KCNK3 inh: inactive; KCNQ1 pot: inactive

Results for Cc1cccc(CSc2nc(N)c(C#N)c(-c3cccs3)c2C#N)c1 ?
hERG protect: inactive; KCNK9 inh: -8.54; KCC2 mod: inactive; KCNQ1 inh: inactive; KCNK3 inh: inactive; KCNQ1 pot: inactive; KCNK9 inh conf: 47.5%; Kir21 sel: inactive; HEK293 Tl ctr: 46.5%

What do the screens show for `Cn1c(=O)n(CCc2ccccc2)c(=O)c2c1nc1n2CCCN1CCc1ccccc1`?
hERG protect: inactive; KCNK9 inh: inactive; KCC2 mod: inactive; KCNQ1 inh: inactive; KCNK3 inh: inactive; KCNQ1 pot: inactive

Screening data as filed in PubChem.
